In the library only some 4.3% were active in any assay of this set; here they are far more common.
CR mimetic SO = reduction of superoxide in aged yeast, primary screen, HTS. S. cerevisiae aged cells, superoxide DHE fluorescence; active compounds read low. superoxide response (% of plate mean), % at 10 µM. 330,000 compounds, 0.18% hits;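 active means superoxide response under a set limit, about three screen SD below normal, cut at about 65% in these data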;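 further: yeast aged for seven days with compound at 30 °C before DHE staining; 100% = average MFI of all compound-treated wells on the plate with controls excluded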
SMARCA2 act = SMARCA2 (BRM) function activators, primary screen, cell-based, luminescence, high throughput. MG213 cells, MMTV-luciferase reporter, dexamethasone, overnight. activation, % at 9.1 µM. 370,000 compounds, 1% hits. AID 652017, 2013; in the data active means activation above about 7.8%;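 further: 0% = vehicle wells and 100% = reference activator wells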
SR-BI DiI-HDL act = activators of SR-BI mediated DiI-HDL uptake, primary screen, ldlA[mSR-BI] CHO cells, DiI fluorescence. 320,000 compounds, 0.096% hits. AID 504775, 2011. activation, % at 12.5 µM. 3 h; 100 = double the neutral-control signal;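 active means mean replicate activation of at least 60% and every replicate at or above 60%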;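 further: 0% = median plate neutral-control signal and 100% = twice that signal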
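system = CHO ldlA[mSR-BI] cells, LDL receptor-null, SR-BI overexpressing | medium = Ham's F12 with 0.5% BSA, HEPES 25 mM, pH 7.4 | probe or stimulus = DiI-HDL 10 µg/mL | compound dosing = single-point compound dose | incubation = compound exposure 3 h, 37 °C | technique = DiI fluorescence, bottom read | read-out = cell-associated DiI fluorescence as measure of HDL uptake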
Hep lipid drop = inhibitors of hepatocyte lipid droplet formation, primary screen, imaging, high-throughput imaging, BODIPY stain | AML12 mouse hepatocytes, oleate lipid droplets | inhibition, % at 6.5 µM | 240,000 compounds, 0.4% hits;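 active means lipid droplet intensity inhibited by at least 50%, with more than 500 cells counted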
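Material – AML12 mouse liver cells · Also added – oleate loading, 100 µM · Compound dosing – 6.5 µM single-point dosing · Times – overnight treatment with compound plus oleate · Measured by – fluorescence imaging, 20x objective, two fields per well · Read-out – percent inhibition of filter-corrected integrated lipid droplet intensity per well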
AHR act = AHR activators, primary screen, cell-based, luminescence, luciferase reporter, human; Aryl hydrocarbon receptor (Homo sapiens), P35869; AHR-responsive luciferase reporter cells; activation, % at 5 µM; 320,000 compounds, 2.5% hits; in the data active means activation above about 47%;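 further: 0% = vehicle wells and 100% = reference agonist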
SR-BI DiI inh = inhibitors of SR-BI mediated HDL lipid uptake, primary screen, ldlA[mSR-BI] cells, fluorescence, single point | Scavenger receptor class B member 1 (Mus musculus), Q61009 | ldlA[mSR-BI] CHO cells, DiI-HDL uptake fluorescence, 3 h | AID 488896, 2010 | 320,000 compounds, 0.96% hits | inhibition, % at 12.5 µM;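 active means mean replicate inhibition of at least 70% and a set share of replicates each scoring 70 or more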;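 further: 0% = median of neutral control wells and 100% = median of positive control wells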
Target sequence (Q61009 whole entry, looked up): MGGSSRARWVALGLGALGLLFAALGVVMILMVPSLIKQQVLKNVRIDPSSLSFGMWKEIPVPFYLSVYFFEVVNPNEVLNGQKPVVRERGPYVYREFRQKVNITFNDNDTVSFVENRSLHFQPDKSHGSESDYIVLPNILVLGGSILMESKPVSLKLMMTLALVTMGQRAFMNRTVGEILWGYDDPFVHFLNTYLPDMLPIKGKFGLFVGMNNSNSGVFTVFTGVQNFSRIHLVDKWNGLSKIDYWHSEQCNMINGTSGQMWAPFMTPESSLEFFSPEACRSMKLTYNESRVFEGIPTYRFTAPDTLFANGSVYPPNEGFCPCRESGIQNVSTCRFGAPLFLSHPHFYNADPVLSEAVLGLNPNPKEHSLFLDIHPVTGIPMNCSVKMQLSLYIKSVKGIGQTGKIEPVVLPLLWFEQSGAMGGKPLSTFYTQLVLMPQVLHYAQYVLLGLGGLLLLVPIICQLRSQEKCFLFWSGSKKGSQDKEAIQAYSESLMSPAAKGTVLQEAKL
The depositor's hits bear a star; i = inactive; x = no result shown.

SMILES	CR mimetic SO	SMARCA2 act	SR-BI DiI-HDL act	Hep lipid drop	AHR act	SR-BI DiI inh
CC(C)(C)C(=O)/C=c1\[nH]c(=O)/c(=C\c2ccccc2F)s1	111	-1	3	1	53*	-3
CCCCCCN(C(=O)CCCCCN1C(=O)NC(c2ccccc2)C(C(=O)OCc2ccccc2)=C1C)C(C(=O)NCCCC)c1ccc(OCC(=O)OC)c(C(=O)OC)c1 (configuration not stated)	x	0	x	52*	x	x
O=C(N/N=C/c1ccc(Br)s1)c1ccco1	i	-1	6	-19	0	-6
COc1ccccc1N(C(C)=O)c1nc(C)cc(C)c1C#N	106	-1	5	-18	48*	-5
CN1C2=NCCN2C(=O)c2cc(Cl)ccc21	101	2	25	12	59*	-25
O=c1[nH]c2cc3c(cc2cc1CN(CCCO)Cc1nnnn1Cc1ccc(F)cc1)OCO3	103	0	14	x	54*	-14
Cc1ccc(-n2nc(C)c(NC(=O)CCl)c2C)cc1C	76	6	-20	-22	52*	20
COC(=O)C1=C(C)N(Cc2ccccc2C(F)(F)F)C(=NCc2ccccc2C(F)(F)F)NC1c1ccc(Cl)cc1 (configuration not stated)	x	1	x	x	x	x
COc1ccc(C)cc1NC(=O)c1nn(C)c(C(=O)Nc2cc(C)ccc2OC)c1[N+](=O)[O-]	99	-3	-35	-26	2	35
Brc1cc2c(cc1/C=N/Nc1nc3ccccc3s1)OCO2	105	-2	-13	x	20	13
COc1ccc(NC(=O)/C=C/c2cc(Br)ccc2OC)cc1	103	-1	-74	x	28	74*
Cc1nc2ccccc2c2oc(C(=O)NC3CC3)cc12	85	2	14	x	65*	-14
Cc1ccc(NP(=O)(c2ccc(N(C)C)cc2NC(=O)c2cccs2)N2CCOCC2)cc1Cl (configuration not stated)	74	-3	12	23	50*	-12
C=CCn1c(SCC(=O)NCCc2ccccc2)nc2c([nH]c3ccccc32)c1=O	104	0	10	10	60*	-10
O=C(COC(=O)c1ccc(Cl)c([N+](=O)[O-])c1)Nc1ccccc1OC(F)F	122	1	8	6	55*	-8
COc1ccc(OC)c(CN2CCN(C(=O)c3cccc(S(=O)(=O)Nc4ccccc4OC)c3)CC2)c1	91	-1	-77	x	1	77*
COC(=O)[C@H]1C[C@@]2(n3ccc4ccccc43)c3ccccc3N(S(=O)(=O)c3ccccc3)[C@H]2N1	x	-4	x	x	x	x
CN(C)c1ccc(N2C(=O)CSC2=S)cc1	95	1	x	0	52*	x
COc1ccc(C(=O)N/C(N)=N/c2nc3ccccc3o2)cc1	94	-2	-47	x	41	47
O=C(OCC(=O)N1CCCCC1)c1c[nH]c2ccccc12	110	7.8*	13	x	13	-13
CCOc1cc(CNC(C)C)c(Cl)cc1OCC(=O)NCCc1ccccc1	108	3	-78	0	17	78*
Cc1cc(=O)[nH]c(SCC(=O)Nc2ccc(F)c([N+](=O)[O-])c2)n1	107	-3	-2	-1	0	2
Cc1nc(N2CCN(c3ccccc3)CC2)nc2c1C(=O)CC(c1ccccc1)C2 (configuration not stated)	106	-5	-34	x	2	34
COc1ccc(C)cc1Nc1n[n+](-c2ccccc2)c(-c2ccc(N(C)C)cc2)s1	104	-2	-73	-65	12	73*
Cc1ccc(CCNC(=O)C2CCCN2S(=O)(=O)c2ccc3c(c2)CCC(=O)N3)cc1 (configuration not stated)	88	x	-1	-1	0	1
CCOc1ncccc1C(=O)Nc1ccc(F)c(F)c1	88	6	-45	1	60*	45

Source: PubChem (several laboratories)
